From ChEMBL document CHEMBL1144277, “Acyl sulfonamide anti-proliferatives. Part 2: activity of heterocyclic sulfonamide derivatives” (Bioorg Med Chem Lett, 2005)

How the values were obtained:
[1] = Inhibitory concentration against Vascular Endothelial Growth Factor dependent Human Umbilical Vascular Endothelial Cells (VEGF-HUVEC); assay type: functional
In short: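 Anti-proliferative IC50 measured in HUVEC whose growth depends on VEGF; reported values are means of at least three experiments.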

[2] = Zone of inhibition by the compound against Normal fibroblasts at dose of 210 ug/disk; Range 0-400; assay type: functional
In short: (§1)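 Soft-agar disk diffusion assay on L1210 leukemia cells or normal fibroblasts, with the agent applied on a disk at the stated µg per disk. The zone of inhibition is recorded in zone units (200 units = 6.5 mm), and a zero zone denotes no inhibition.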

L1210 [3] = test: Zone of inhibition by the compound against L1210 Cells at dose of 210 ug/disk; No inhibition; assay type: functional, Mus musculus; in short: as §1
HCT-116 [4] = test: Zone of inhibition by the compound against HCT116 human tumor cells at dose of 210 ug/disk; assay type: functional
In short: (§2)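 HCT116 colon carcinoma cells in a soft-agar disk diffusion assay, giving a qualitative measure of cytotoxicity. The test agent is applied on a disk at the stated µg per disk. The zone of inhibition is read in zone units (200 units = 6.5 mm), and a zero zone means no inhibition.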

[5] = Zone of inhibition by the compound against Normal fibroblasts at dose of 200 ug/disk; Range 0-400; assay type: functional; in short: as §1
L1210 [6] = test: Zone of inhibition by the compound against L1210 Cells at dose of 200 ug/disk; No inhibition; assay type: functional, Mus musculus; in short: as §1
HCT-116 [7] = test: Zone of inhibition by the compound against HCT116 human tumor cells at dose of 200 ug/disk; assay type: functional; in short: as §2
L1210 [8] = test: Zone of inhibition by the compound against L1210 Cells at dose of 200 ug/disk; Range 0-250; assay type: functional, Mus musculus; in short: as §1
HCT-116 [9] = test: Zone of inhibition by the compound against HCT116 human tumor cells at dose of 190 ug/disk; assay type: functional; in short: as §2
L1210 [10] = test: Zone of inhibition by the compound against L1210 Cells at dose of 190 ug/disk; No inhibition; assay type: functional, Mus musculus; in short: as §1
[11] = Zone of inhibition by the compound against Normal fibroblasts at dose of 190 ug/disk; Range 0-350; assay type: functional; in short: as §1
[12] = Zone of inhibition by the compound against Normal fibroblasts at dose of 210 ug/disk; Range 0-330; assay type: functional; in short: as §1
L1210 [13] = test: Zone of inhibition by the compound against L1210 Cells at dose of 210 ug/disk; Range 0-60; assay type: functional, Mus musculus; in short: as §1
L1210 [14] = test: Zone of inhibition by the compound against L1210 Cells at dose of 210 ug/disk;; assay type: functional, Mus musculus; in short: as §1
[15] = Zone of inhibition by the compound against Normal fibroblasts at dose of 210 ug/disk; Range 0-370; assay type: functional; in short: as §1
HCT-116 [16] = test: Zone of inhibition by the compound against HCT116 human tumor cells at dose of 115 ug/disk; assay type: functional; in short: as §2
[17] = Zone of inhibition by the compound against Normal fibroblasts at dose of 210 ug/disk; Range 0-270; assay type: functional; in short: as §1
L1210 [18] = test: Zone of inhibition by the compound against L1210 Cells at dose of 210 ug/disk; Range 200-270; assay type: functional, Mus musculus; in short: as §1
HCT-116 [19] = test: Zone of inhibition by the compound against HCT116 human tumor cells at dose of 210 ug/disk; Range 470-530; assay type: functional; in short: as §2

Row | Compound | IC50 [1] | also measured
1 | O=C(NS(=O)(=O)c1cc(Br)c(Br)s1)c1ccc(Cl)cc1Cl | 220 nM | –
2 | O=C(NS(=O)(=O)c1ccc2c(c1)CCO2)c1ccc(Cl)cc1Cl | 430 nM | Zone of inhibition [2]: 400 zone of inhibition units; Zone of inhibition (L1210 [3]): 0 zone of inhibition units; Zone of inhibition (HCT-116 [4]): 680 zone of inhibition units
3 | Cc1ncc(S(=O)(=O)NC(=O)c2ccc(Cl)cc2Cl)s1 | 1180 nM | –
4 | O=C(NS(=O)(=O)c1cnc(Cl)s1)c1ccc(Cl)cc1Cl | 1090 nM | –
5 | O=C(NS(=O)(=O)c1ccc2c(c1)OCO2)c1ccc(Cl)cc1Cl | 480 nM | Zone of inhibition [5]: 400 zone of inhibition units; Zone of inhibition (L1210 [6]): 0 zone of inhibition units; Zone of inhibition (HCT-116 [7]): 610 zone of inhibition units
6 | O=C(NS(=O)(=O)c1ccc(Cl)c(Cl)c1)c1ccc(Cl)cc1Cl | – | Zone of inhibition (HCT-116 [7]): 560 zone of inhibition units
7 | COc1ccc(S(=O)(=O)NC(=O)c2ccc(Cl)cc2Cl)s1 | 680 nM | –
8 | O=C(NS(=O)(=O)c1cc(Cl)c(Br)s1)c1ccc(Cl)cc1Cl | 760 nM | –
9 | N#Cc1ccc(S(=O)(=O)NC(=O)c2ccc(Cl)cc2Cl)s1 | 3160 nM | –
10 | O=C(NS(=O)(=O)c1ccc(Cl)s1)c1ccc(Cl)cc1Cl | 360 nM | –
11 | O=C(NS(=O)(=O)c1cccc2ccoc12)c1ccc(Cl)cc1Cl | 5210 nM | –
12 | O=C(NS(=O)(=O)c1ccsc1)c1ccc(Cl)cc1Cl | 1270 nM | –
13 | O=C(NS(=O)(=O)c1ccc2cc[nH]c2c1)c1ccc(Cl)cc1Cl | 1870 nM | –
14 | COC(=O)c1ccc(S(=O)(=O)NC(=O)c2ccc(Cl)cc2Cl)s1 | 1390 nM | –
15 | O=C(NS(=O)(=O)c1ccc2c(c1)OCCO2)c1ccc(Cl)cc1Cl | 400 nM | Zone of inhibition [5]: 400 zone of inhibition units; Zone of inhibition (HCT-116 [7]): 580 zone of inhibition units; Zone of inhibition (L1210 [8]): 250 zone of inhibition units
16 | O=C(NS(=O)(=O)c1cccs1)c1ccc(Cl)cc1Cl | 540 nM | Zone of inhibition (HCT-116 [9]): 490 zone of inhibition units; Zone of inhibition (L1210 [10]): 0 zone of inhibition units; Zone of inhibition [11]: 350 zone of inhibition units
17 | CCc1nc(S(=O)(=O)NC(=O)c2ccc(Cl)cc2Cl)c[nH]1 | > 20000 nM | –
18 | CCc1ccc(S(=O)(=O)NC(=O)c2ccc(Cl)cc2Cl)s1 | 310 nM | –

Row | Compound | IC50 [1] | also measured
19 | COc1ncc(S(=O)(=O)NC(=O)c2ccc(Cl)cc2Cl)s1 | 540 nM | –
20 | Cc1ccc(S(=O)(=O)NC(=O)c2ccc(Cl)cc2Cl)s1 | 600 nM | –
21 | O=C(NS(=O)(=O)c1cccc2cc[nH]c12)c1ccc(Cl)cc1Cl | 3040 nM | –
22 | O=C(NS(=O)(=O)c1ccc2ccoc2c1)c1ccc(Cl)cc1Cl | 590 nM | –
23 | O=C(NS(=O)(=O)c1cc(Cl)cs1)c1ccc(Cl)cc1Cl | 390 nM | –
24 | O=C(NS(=O)(=O)c1cc(Br)cs1)c1ccc(Cl)cc1Cl | 600 nM | –
25 | O=C(NS(=O)(=O)c1ccc2ccsc2c1)c1ccc(Cl)cc1Cl | 640 nM | –
26 | CN1CCc2ccc(S(=O)(=O)NC(=O)c3ccc(Cl)cc3Cl)cc21 | 1540 nM | Zone of inhibition [12]: 330 zone of inhibition units; Zone of inhibition (L1210 [13]): 60 zone of inhibition units; Zone of inhibition (HCT-116 [4]): 630 zone of inhibition units
27 | O=C(NS(=O)(=O)c1cc2ccccc2o1)c1ccc(Cl)cc1Cl | 970 nM | –
28 | O=C(NS(=O)(=O)c1ccc2sccc2c1)c1ccc(Cl)cc1Cl | 620 nM | –
29 | O=C(NS(=O)(=O)c1cc2ccccc2s1)c1ccc(Cl)cc1Cl | 960 nM | Zone of inhibition (L1210 [14]): 100 zone of inhibition units; Zone of inhibition (HCT-116 [4]): 500 zone of inhibition units; Zone of inhibition [15]: 370 zone of inhibition units
30 | O=C(NS(=O)(=O)c1ccc(Cl)cc1)c1ccc(Cl)cc1Cl | – | Zone of inhibition (HCT-116 [7]): 660 zone of inhibition units
31 | CCc1ncc(S(=O)(=O)NC(=O)c2ccc(Cl)cc2Cl)s1 | 600 nM | –
32 | Cc1csc(S(=O)(=O)NC(=O)c2ccc(Cl)cc2Cl)c1 | 700 nM | –
33 | O=C(NS(=O)(=O)c1ccccc1)c1ccc(Cl)cc1Cl | – | Zone of inhibition (HCT-116 [16]): 700 zone of inhibition units
34 | O=C(NS(=O)(=O)c1cccc2sccc12)c1ccc(Cl)cc1Cl | 3300 nM | –
35 | O=C(NS(=O)(=O)c1ccc2ccccc2c1)c1ccc(Cl)cc1Cl | 800 nM | Zone of inhibition [17]: 270 zone of inhibition units; Zone of inhibition (L1210 [18]): 270 zone of inhibition units; Zone of inhibition (HCT-116 [19]): 530 zone of inhibition units
36 | O=C(NS(=O)(=O)c1cccc2ccsc12)c1ccc(Cl)cc1Cl | 4160 nM | –
